Consider 40 compounds from ChEMBL document CHEMBL4842335, “Discovery of penipanoid C-inspired 2-(3,4,5-trimethoxybenzoyl)quinazolin-4(3H)-one derivatives as potential anticancer agents by inhibiting cell proliferation and inducing apoptosis in hepatocellular carcinoma cells” (Eur J Med Chem, 2021).

In experiment [1] the test system is HepG2. The experiment in a line: Cytotoxicity against human HepG2 cells assessed as inhibition rate at 2.5 uM incubated for 72 hrs by MTT assay relative to control. The format is functional. In a few lines: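 HepG2 exposed to each compound at 2.5 µM-range single concentration for 72 h at 37 °C after overnight attachment in DMEM + 10% FBS; 0.1% DMSO control. MTT 4 h, DMSO solubilisation, A570; inhibition rate = (Ac−As)/(Ac−Ab)×100.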

Experiment [2] has as its system HepG2. The experiment in a line: Cytotoxicity against human HepG2 cells assessed as inhibition of proliferation incubated for 72 hrs by MTT assay. It counts as functional, cell-based. The conditions noted are these: HepG2, 72 h. In a few lines: (§1)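 Cells plated at 3×10³/well, grown overnight in DMEM + 10% FBS, then exposed to compounds (DMSO stocks; 0.1% DMSO negative control) for 72 h at 37 °C. MTT (5 mg/mL in PBS, added at 10%) for 4 h, formazan dissolved in DMSO, A570 read. Inhibition = (Ac−As)/(Ac−Ab)×100; IC50 by calculator; ≥3 independent repeats.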

The subject of the next experiment is Bel-7402. Nature of the experiment: Cytotoxicity against human Bel-7402 cells assessed as inhibition of proliferation incubated for 72 hrs by MTT assay. It counts as functional, cell-based. To be noted: Bel-7402, 72 h. The method in brief:
as §1

Another experiment relates to U-251. Nature of the experiment: Cytotoxicity against human U251 cells assessed as inhibition of proliferation incubated for 72 hrs by MTT assay. It counts as functional, cell-based. The conditions noted are these: U-251, 72 h. The method in brief: as §1
In general terms: Formazan colour is commonly taken as a measure of viable cells.

In another experiment the test system is A549. Nature of the experiment: Cytotoxicity against human A549 cells assessed as inhibition of proliferation incubated for 72 hrs by MTT assay. It counts as functional, cell-based. To be noted: A549, 72 h. In a few lines: as §1

Structures can show the parent of a compound that is named as a salt. Bounds are passed on as bounds.

By inhibition is commonly meant how much of the control response was suppressed. Turning to `COc1cc(C(=O)c2nc3ccc(F)cc3c(=O)[nH]2)cc(OC)c1OC`, in the experiment with HepG2 [1], the inhibition at 2.5 µM came to 5.1%.

The term IC50 denotes the concentration at which inhibition is half-maximal. Take `COc1cccc2c1C(=O)c1c(O)c3c(c(O)c1C2=O)C[C@@](O)(C(=O)CO)C[C@@H]3O[C@H]1C[C@H](N)[C@H](O)[C@H](C)O1` [DOXORUBICIN HYDROCHLORIDE]: the results for the half-maximal inhibitory concentration (IC50) with HepG2 [2], with Bel-7402 and in the experiment with U-251 were 2.21 µM, 1.28 µM and 0.157 µM, respectively.

Regarding `COc1cc(C(=O)c2nc3cccc(Cl)c3c(=O)[nH]2)cc(OC)c1OC`, the inhibition at 2.5 µM in the experiment on HepG2 [1] came out at 3.7%.

`COc1cc(C(=O)c2nc3c(Cl)cccc3c(=O)[nH]2)cc(OC)c1OC`: in the experiment with HepG2 [1], the inhibition at 2.5 µM was determined as 9.2%.

For `COc1cc(C(=O)c2nc(Cl)c3ccccc3n2)cc(OC)c1OC`, the inhibition at 2.5 µM with HepG2 [1] is 18.4%. Further, the IC50 in the experiment with HepG2 [2] was 10.9 µM; in the experiment on Bel-7402, 6.88 µM; in the experiment on A549, 7.09 µM; with U-251, above 100 µM.

As to `COc1cc(C(=O)c2nc3cc(Br)ccc3c(=O)[nH]2)cc(OC)c1OC`, in the experiment with HepG2 [1], the inhibition at 2.5 µM was 17.6%. In addition, the IC50 in the experiment on HepG2 [2] was 7.45 µM; in the experiment on Bel-7402 it was 4.91 µM; in the experiment with A549 it was 7.27 µM; in the experiment with U-251 it was above 100 µM.

`O=C(c1ccc(OC(F)(F)F)cc1)c1nc2ccccc2c(=O)[nH]1`: the IC50 in the experiment on HepG2 [2] is above 50 µM.

Consider `COc1ccccc1C(=O)c1nc2ccccc2c(=O)[nH]1`, for which the IC50 in the experiment on HepG2 [2] was above 50 µM.

On to `COc1cc2nc(C(=O)c3cc(OC)c(OC)c(OC)c3)[nH]c(=O)c2cc1OC`, for which, in the experiment on HepG2 [1], the inhibition at 2.5 µM came to 5.1%.

Regarding `O=C(c1nc2ccccc2c(=O)[nH]1)c1ccccc1C(F)(F)F`, the IC50 in the experiment with HepG2 [2] was above 50 µM.

With `COc1ccc2c(=O)[nH]c(C(=O)c3cc(OC)c(OC)c(OC)c3)nc2c1`, the inhibition at 2.5 µM in the experiment on HepG2 [1] was found to be 43.4%. Besides, the IC50 in the experiment with HepG2 [2] was 10.6 µM; in the experiment on Bel-7402, 4.13 µM; in the experiment on A549, 12.7 µM; with U-251, 13.7 µM.

On to `COc1cc(C(=O)c2nc3cccc(Br)c3c(=O)[nH]2)cc(OC)c1OC`, for which the inhibition at 2.5 µM with HepG2 [1] amounted to 5.1%.

In the case of `COc1ccc2nc(C(=O)c3cc(OC)c(OC)c(OC)c3)[nH]c(=O)c2c1`, the inhibition at 2.5 µM in the experiment on HepG2 [1] stood at 4.2%.

For `COc1cc(C(=O)c2nc3ccc([N+](=O)[O-])cc3c(=O)[nH]2)cc(OC)c1OC`, in the experiment with HepG2 [1], the inhibition at 2.5 µM stood at 8.8%.

`COc1cc(C(=O)c2nc3ccc(Cl)cc3c(=O)[nH]2)cc(OC)c1OC`: the inhibition at 2.5 µM with HepG2 [1] is 3.4%.

Regarding `COc1cc(C(=O)c2nc3c(Br)cccc3c(=O)[nH]2)cc(OC)c1OC`, the inhibition at 2.5 µM in the experiment with HepG2 [1] was determined as 1.3%.

`COc1cc(C(=O)c2nc3c(OC)cccc3c(=O)[nH]2)cc(OC)c1OC`: the inhibition at 2.5 µM with HepG2 [1] came to 8.1%.

Regarding `CCOc1nc(C(=O)c2cc(OC)c(OC)c(OC)c2)nc2ccccc12`, the inhibition at 2.5 µM in the experiment with HepG2 [1] was 32%. In addition, the half-inhibitory concentration (IC50) in the experiment with HepG2 [2] is 15.6 µM; with Bel-7402, 8.29 µM; with A549, above 100 µM; in the experiment on U-251, 10.6 µM.

As to `COc1cc(C(=O)c2nc3cccc(OC)c3c(=O)[nH]2)cc(OC)c1OC`, the inhibition at 2.5 µM in the experiment with HepG2 [1] came to 10.2%. Besides, the 50% inhibitory concentration (IC50) in the experiment on HepG2 [2] came out at 9.15 µM; in the experiment with Bel-7402, 7.1 µM; in the experiment with A549, 15.4 µM; with U-251, 19.2 µM.

In the case of `C#CCn1c(C(=O)c2cc(OC)c(OC)c(OC)c2)nc2ccccc2c1=O`, the inhibition at 2.5 µM with HepG2 [1] came to 54.7%. For the same compound, the IC50 in the experiment with HepG2 [2] stood at 4.97 µM; in the experiment on Bel-7402, 5.4 µM; in the experiment on A549, 7.66 µM; with U-251, 12.8 µM.

Take `C=CCn1c(C(=O)c2cc(OC)c(OC)c(OC)c2)nc2ccccc2c1=O`: the inhibition at 2.5 µM in the experiment on HepG2 [1] came to 21%. The half-maximal inhibitory concentration (IC50) was determined as 14.1 µM in the experiment with HepG2 [2], 10.7 µM in the experiment with Bel-7402, 10.5 µM with A549 and 13 µM with U-251.

With `O=C(c1nc2ccccc2c(=O)[nH]1)c1ccccc1OC(F)(F)F`, in the experiment with HepG2 [2], the concentration for half-maximal inhibition (IC50) was above 50 µM.

Consider `COc1cc(C(=O)c2nc3cc(Cl)ccc3c(=O)[nH]2)cc(OC)c1OC`, for which the inhibition at 2.5 µM with HepG2 [1] is 8.2%.

`COc1cc(C(=O)c2nc3cc(F)ccc3c(=O)[nH]2)cc(OC)c1OC`: the inhibition at 2.5 µM in the experiment on HepG2 [1] is 9.7%.

Take `COc1cc(C(=O)c2nc3ccccc3c(=O)n2Cc2nnc(-c3ccc(F)cc3)o2)cc(OC)c1OC`: the inhibition at 2.5 µM with HepG2 [1] was found to be 26.3%. Also, the IC50 in the experiment with HepG2 [2] amounted to 7.07 µM; in the experiment on Bel-7402, 4.86 µM; in the experiment with A549, 7.66 µM; in the experiment on U-251, 27.5 µM.

Turning to `O=C(c1ccc(Cl)cc1)c1nc2ccccc2c(=O)[nH]1`, in the experiment on HepG2 [2], the IC50 is above 50 µM.

For `COc1cc(C(=O)c2nc3ccccc3c(=O)n2Cc2nnc(-c3ccc(C)cc3)o2)cc(OC)c1OC`, in the experiment with HepG2 [1], the inhibition at 2.5 µM was found to be 12.6%. Also, the IC50 in the experiment on HepG2 [2] was determined as 10.5 µM; in the experiment on Bel-7402, 8.88 µM; in the experiment with A549 it was 47.1 µM; in the experiment with U-251, 27 µM.

Turning to `COc1cc(C(=O)c2nc3c(F)cccc3c(=O)[nH]2)cc(OC)c1OC`, the inhibition at 2.5 µM in the experiment with HepG2 [1] turned out to be 6.8%.

Regarding `O=C(c1ccc(O)cc1)c1nc2ccccc2c(=O)[nH]1` [PENIPANOID C], the IC50 in the experiment on HepG2 [2] was above 50 µM.

`COc1cc(C(=O)c2nc(OC(C)C)c3ccccc3n2)cc(OC)c1OC`: the inhibition at 2.5 µM with HepG2 [1] was determined as 10.8%. Besides, the half-maximal inhibitory concentration (IC50) in the experiment with HepG2 [2] was 7.45 µM; with Bel-7402 it was 4.91 µM; with A549 it was 7.27 µM; with U-251, above 100 µM.

`COc1cc(C(=O)c2nc3ccccc3c(=O)n2Cc2nnc(-c3ccc(Cl)cc3)o2)cc(OC)c1OC`: the inhibition at 2.5 µM with HepG2 [1] worked out at 2.3%.

As for `COc1cc(C(=O)c2nc3ccccc3c(=O)n2Cc2nnc(-c3ccco3)o2)cc(OC)c1OC`, the inhibition at 2.5 µM in the experiment on HepG2 [1] worked out at 34.4%. Moreover, the IC50 with HepG2 [2] turned out to be 7.51 µM; with Bel-7402 it was 8.15 µM; with A549, 4.62 µM; in the experiment with U-251, 15.9 µM.

In the case of `COc1cc(C(=O)c2nc3cc(F)c(F)cc3c(=O)[nH]2)cc(OC)c1OC`, the inhibition at 2.5 µM in the experiment with HepG2 [1] amounted to 1.2%.

As for `COc1cc(C(=O)c2nc3cc([N+](=O)[O-])ccc3c(=O)[nH]2)cc(OC)c1OC`, the inhibition at 2.5 µM in the experiment on HepG2 [1] worked out at 6.9%.

Take `O=C(c1ccc(C(F)(F)F)cc1)c1nc2ccccc2c(=O)[nH]1`: the IC50 in the experiment on HepG2 [2] was above 50 µM.

`COc1cc(C(=O)c2nc3ccc(Br)cc3c(=O)[nH]2)cc(OC)c1OC`: in the experiment on HepG2 [1], the inhibition at 2.5 µM came out at 3.4%.

As to `O=C(c1ccc(F)cc1)c1nc2ccccc2c(=O)[nH]1`, the concentration for half-maximal inhibition (IC50) with HepG2 [2] was above 50 µM.

In the case of `COc1cc(C(=O)c2nc3ccccc3c(=O)n2C)cc(OC)c1OC`, the inhibition at 2.5 µM with HepG2 [1] amounted to 17.4%. Moreover, the IC50 is 8.19 µM with HepG2 [2], 6.34 µM in the experiment with Bel-7402, 20.3 µM in the experiment on A549 and above 100 µM with U-251.

Regarding `COc1ccc(C(=O)c2nc3ccccc3c(=O)[nH]2)cc1`, the IC50 in the experiment on HepG2 [2] was above 50 µM.

On to `COc1cc(C(=O)c2nc3cccc(F)c3c(=O)[nH]2)cc(OC)c1OC`, for which the inhibition at 2.5 µM with HepG2 [1] is 9.4%.
